# ChEMBL document CHEMBL1138117, “Hybrid antibacterials. DNA polymerase-topoisomerase inhibitors” (J Med Chem, 2006)
# How the values were obtained:
# Enterococcus faecium [1] = assay: Antibacterial activity against Vancomycin resistant Enterococcus faecium VRE 700802; type: functional
# Bacillus subtilis = assay: Antibacterial activity against Bacillus subtilis BD54; type: functional
# Enterococcus faecium [2] = assay: Antibacterial activity against Enterococcus faecium 19434; type: functional
# Mus musculus = assay: Effect on survival of mice after ip infection with Staphylococcus aureus Smith; type: functional
# Summary of the method: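 Male Swiss-Webster mice (20–24 g) were given 10⁸ CFU of log-phase S. aureus Smith ip, grown in LB at 37 °C and washed in cold broth. A single iv tail-vein dose was given in DCP vehicle (10% DMA, 10% Cremophor EL in PBS, pH 9.5; 5 mL/kg) 15 min post-infection. Survival was scored at 72 h and ED50 derived.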
# Escherichia coli = assay: Antibacterial activity against Escherichia coli J53; type: functional
# Staphylococcus aureus [3] = assay: Antibacterial activity against methicillin resistant Staphylococcus aureus MRSA 1094; type: functional
# Enterococcus faecalis = assay: Antibacterial activity against Enterococcus faecalis 29212; type: functional
# Staphylococcus aureus [4] = assay: Antibacterial activity against Staphylococcus aureus smith; type: functional
# Staphylococcus aureus [5] = assay: Antibacterial activity against Staphylococcus aureus 25293; type: functional
# [6] = target: DNA polymerase III PolC-type (Bacillus subtilis (strain 168), UniProt P13267); assay: Binding affinity to Bacillus subtilis DNA polymerase3C
# DNA polymerase III PolC-type, sequence (P13267 whole entry, the tested form may be a part): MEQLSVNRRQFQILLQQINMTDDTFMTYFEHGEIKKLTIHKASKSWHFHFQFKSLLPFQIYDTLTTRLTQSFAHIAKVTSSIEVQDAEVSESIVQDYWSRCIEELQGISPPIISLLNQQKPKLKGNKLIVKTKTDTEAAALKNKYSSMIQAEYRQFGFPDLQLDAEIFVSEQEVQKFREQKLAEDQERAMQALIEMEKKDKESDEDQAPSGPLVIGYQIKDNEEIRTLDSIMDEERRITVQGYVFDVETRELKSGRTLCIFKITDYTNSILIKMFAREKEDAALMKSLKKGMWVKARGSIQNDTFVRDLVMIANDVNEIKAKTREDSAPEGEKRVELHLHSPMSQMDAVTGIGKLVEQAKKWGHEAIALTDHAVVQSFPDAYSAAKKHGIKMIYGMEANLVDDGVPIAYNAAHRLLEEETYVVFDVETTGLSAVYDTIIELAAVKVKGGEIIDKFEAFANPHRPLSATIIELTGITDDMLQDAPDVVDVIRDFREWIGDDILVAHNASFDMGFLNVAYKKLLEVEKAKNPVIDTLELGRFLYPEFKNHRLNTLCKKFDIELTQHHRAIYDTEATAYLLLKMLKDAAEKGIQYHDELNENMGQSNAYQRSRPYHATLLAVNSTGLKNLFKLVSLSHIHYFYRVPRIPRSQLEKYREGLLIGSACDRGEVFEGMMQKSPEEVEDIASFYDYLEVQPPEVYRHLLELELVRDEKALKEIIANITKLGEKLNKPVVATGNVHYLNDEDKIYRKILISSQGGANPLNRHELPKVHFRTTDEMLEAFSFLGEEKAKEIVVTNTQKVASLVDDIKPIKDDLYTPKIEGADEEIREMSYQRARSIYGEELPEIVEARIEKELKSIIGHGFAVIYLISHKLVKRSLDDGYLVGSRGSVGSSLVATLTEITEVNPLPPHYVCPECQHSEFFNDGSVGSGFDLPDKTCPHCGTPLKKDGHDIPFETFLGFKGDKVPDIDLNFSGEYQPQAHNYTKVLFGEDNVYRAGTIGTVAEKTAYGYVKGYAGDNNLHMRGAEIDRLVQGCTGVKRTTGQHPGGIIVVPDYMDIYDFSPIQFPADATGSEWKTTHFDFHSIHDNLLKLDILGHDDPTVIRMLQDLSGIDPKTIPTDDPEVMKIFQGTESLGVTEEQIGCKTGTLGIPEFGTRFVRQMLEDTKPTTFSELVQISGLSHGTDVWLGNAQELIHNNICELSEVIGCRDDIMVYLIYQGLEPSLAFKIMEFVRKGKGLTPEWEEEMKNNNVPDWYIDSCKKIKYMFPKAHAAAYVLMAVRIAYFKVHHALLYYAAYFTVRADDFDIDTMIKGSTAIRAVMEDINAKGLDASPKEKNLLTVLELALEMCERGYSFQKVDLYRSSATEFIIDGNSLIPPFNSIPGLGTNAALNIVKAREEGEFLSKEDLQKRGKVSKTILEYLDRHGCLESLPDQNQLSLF
# Summary of the method: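 Homogeneous recombinant B. subtilis pol IIIC was assayed in 96-well format on activated calf thymus DNA. Apparent Ki values were determined in a truncated assay lacking the competitor dGTP.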
# [7] = test system: DNA gyrase (Bacillus subtilis); assay: Inhibition of Bacillus subtilis gyrase activity
# [8] = Cmax in mice at 100 mg/kg, iv; type: ADME, organism-based; set-up: dose 100 mg/kg, route intravenous; conditions: Swiss Webster, mouse, in vivo
# Summary of the method: (§1)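 Male Swiss-Webster mice (20–24 g) got a single 100 mg/kg iv tail-vein bolus at 5 mL/kg in DCP vehicle (10% N,N-dimethylacetamide, 10% Cremophor EL in PBS, pH 9.5). Blood was taken from groups of 3 at various times. Plasma was quantified by C18 HPLC with MeCN:H₂O:NEt₃:AcOH (25:74.7:0.2:0.1), 1 mL/min, detection at 282 nm, against a spiked-plasma standard curve linear over 1–40 μg/mL.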
# [9] = target: DNA topoisomerase IV (Bacillus subtilis); assay: Inhibition of Bacillus subtilis topoisomerase IV activity
# [10] = Plasma concentration after 6 hrs in mice administered with 100 mg/kg, iv; type: ADME, organism-based; set-up: dose 100 mg/kg, route intravenous; conditions: Swiss Webster, mouse; summary of the method: as §1
# [11] = Tmax in mice at 100 mg/kg, iv; type: ADME, organism-based; set-up: dose 100 mg/kg, route intravenous; conditions: Swiss Webster, mouse, in vivo; summary of the method: as §1
Compound,MIC (Enterococcus faecium [1]),MIC (Bacillus subtilis),MIC (Enterococcus faecium [2]),ED50 (Mus musculus),MIC (Escherichia coli),MIC (Staphylococcus aureus [3]),MIC (Enterococcus faecalis),MIC (Staphylococcus aureus [4]),MIC (Staphylococcus aureus [5]),Ki ([6]; read-out: Ki),IC50 [7],Cmax [8],IC50 [9],MIC (Mus musculus),concentration at 6 h [10],Tmax [11],Ki [6]
CCc1cc(Nc2cc(=O)n(CCCCN3CCN(c4c(F)cc5c(=O)c(C(=O)O)cn(C6CC6)c5c4F)CC3CO)c(=O)[nH]2)ccc1C (stereo unspecified),2.5 µg/mL,0.625 µg/mL,2.5 µg/mL,35 mg/kg,> 40 µg/mL,5 µg/mL,2.5 µg/mL,–,–,–,–,–,–,–,–,–,–
CCc1cc(Nc2cc(=O)n(CCCCN3CCN(c4cc5c(cc4F)c(=O)c(C(=O)O)cn5-c4ccc(F)cc4F)CC3)c(=O)[nH]2)ccc1C,1.25 µg/mL,0.313 µg/mL,1.25 µg/mL,27 mg/kg,> 40 µg/mL,–,1.25 µg/mL,–,–,–,–,–,–,–,–,–,–
CCc1cc(Nc2cc(=O)n(CCCCN3CCN(c4cc5c(cc4F)c(=O)c(C(=O)O)cn5-c4ccc(F)cc4)CC3)c(=O)[nH]2)ccc1C,1.25 µg/mL,0.156 µg/mL,1.25 µg/mL,–,> 40 µg/mL,2.5 µg/mL,0.625 µg/mL,0.625 µg/mL,1.25 µg/mL,0.017 µM,–,–,–,–,–,–,–
CCc1cc(Nc2cc(=O)n(CCCCN3CCN(c4cc5c(cc4F)c(=O)c(C(=O)O)cn5C4CC4)C[C@H]3C)c(=O)[nH]2)ccc1C,0.625 µg/mL,0.313 µg/mL,0.625 µg/mL,20 mg/kg,–,2.5 µg/mL,0.625 µg/mL,–,–,–,–,–,–,–,–,–,–
CCc1cc(Nc2cc(=O)n(CCCCCN3CC4CCCN(c5cc6c(cc5F)c(=O)c(C(=O)O)cn6C5CC5)C4C3)c(=O)[nH]2)ccc1C (stereo unspecified),–,1.25 µg/mL,> 80 µg/mL,–,> 80 µg/mL,> 80 µg/mL,> 80 µg/mL,1.25 µg/mL,2.5 µg/mL,0.041 µM,–,–,–,–,–,–,–
Cc1ccc(Nc2cc(=O)n(CCCCN3CCN(c4cc5c(cc4F)c(=O)c(C(=O)O)cn5C4CC4)CC3)c(=O)[nH]2)cc1C,1.25 µg/mL,0.313 µg/mL,2.5 µg/mL,–,> 40 µg/mL,5 µg/mL,2.5 µg/mL,0.625 µg/mL,1.25 µg/mL,–,–,–,–,–,–,–,–
CCc1cc(Nc2cc(=O)n(CCCCCN3CC4OCCN(c5cc6c(cc5F)c(=O)c(C(=O)O)cn6C5CC5)C4C3)c(=O)[nH]2)ccc1C (stereo unspecified),10 µg/mL,0.625 µg/mL,> 80 µg/mL,–,40 µg/mL,5 µg/mL,5 µg/mL,0.625 µg/mL,1.25 µg/mL,0.033 µM,–,–,–,–,–,–,–
CCc1cc(Nc2cc(=O)n(CCCCN3CCN(c4cc5c(cc4F)c(=O)c(C(=O)O)cn5C4CC4)CC3C)c(=O)[nH]2)ccc1C (stereo unspecified),0.626 µg/mL,0.313 µg/mL,1.25 µg/mL,20 mg/kg,40 µg/mL,1.25 µg/mL,1.25 µg/mL,–,–,0.026 µM,–,–,–,–,–,–,–
CCc1cc(Nc2cc(=O)n(CCCCN3CCN(c4c(F)cc5c(=O)c(C(=O)O)cn(CC)c5c4F)CC3)c(=O)[nH]2)ccc1C,0.625 µg/mL,0.313 µg/mL,1.25 µg/mL,–,> 40 µg/mL,–,1.25 µg/mL,–,–,–,–,–,–,–,–,–,–
CCc1cc(Nc2cc(=O)n(CCCCN3CCN(c4cc5c(cc4F)c(=O)c(C(=O)O)cn5C4CC4)C[C@@H]3C)c(=O)[nH]2)ccc1C,0.625 µg/mL,–,1.25 µg/mL,30 mg/kg,40 µg/mL,1.25 µg/mL,0.625 µg/mL,–,1.25 µg/mL,–,–,–,–,–,–,–,–
CCc1cc(Nc2cc(=O)n(CCCCO)c(=O)[nH]2)ccc1C,5 µg/mL,1.25 µg/mL,5 µg/mL,–,> 40 µg/mL,5 µg/mL,5 µg/mL,5 µg/mL,5 µg/mL,0.066 µM,–,–,–,–,–,–,–
O=C(O)c1cn(C2CC2)c2cc(N3CCN(CCCCn4c(=O)cc(Nc5ccccc5)[nH]c4=O)CC3)c(F)cc2c1=O,40 µg/mL,2.5 µg/mL,> 40 µg/mL,–,> 40 µg/mL,> 40 µg/mL,10 µg/mL,2.5 µg/mL,2.5 µg/mL,29 µM,–,–,–,–,–,–,–
CCc1cc(Nc2cc(=O)n(CCCCN3CCN(c4c(F)cc5c(=O)c(C(=O)O)cn(C6CC6)c5c4Cl)CC3)c(=O)[nH]2)ccc1C,0.625 µg/mL,0.078 µg/mL,1.25 µg/mL,–,20 µg/mL,1.25 µg/mL,0.625 µg/mL,0.156 µg/mL,0.313 µg/mL,0.01 µM,–,–,–,–,–,–,–
CCc1cc(Nc2cc(=O)n(CCCCCN3CCN(c4cc5c(cc4F)c(=O)c(C(=O)O)cn5C4CC4)CC3)c(=O)[nH]2)ccc1C,1.25 µg/mL,0.313 µg/mL,1.25 µg/mL,–,> 40 µg/mL,2.5 µg/mL,0.625 µg/mL,1.25 µg/mL,1.25 µg/mL,0.019 µM,–,–,–,–,–,–,–
CCc1cc(Nc2cc(=O)n(CCCCCN3CC4CCCN(c5cc6c(cc5F)c(=O)c(C(=O)O)cn6CC)C4C3)c(=O)[nH]2)ccc1C (stereo unspecified),5 µg/mL,2.5 µg/mL,20 µg/mL,–,> 80 µg/mL,> 80 µg/mL,10 µg/mL,5 µg/mL,10 µg/mL,0.037 µM,–,–,–,–,–,–,–
CCc1cc(Nc2cc(=O)n(CCCCN3CCN(c4cc5c(cc4F)c(=O)c(C(=O)O)cn5CC)CC3)c(=O)[nH]2)ccc1C,0.625 µg/mL,0.313 µg/mL,0.625 µg/mL,–,> 40 µg/mL,2.5 µg/mL,0.625 µg/mL,1.25 µg/mL,1.25 µg/mL,–,–,–,–,–,–,–,–
CCc1cc(Nc2cc(=O)n(CCCCN3CCN(c4c(F)cc5c(=O)c(C(=O)O)cn(C6CC6)c5c4F)C[C@H]3C)c(=O)[nH]2)ccc1C,1.25 µg/mL,–,2.5 µg/mL,20 mg/kg,5 µg/mL,1.25 µg/mL,1.25 µg/mL,–,–,0.007 µM,11.7 µg/mL,–,–,–,–,–,–
CCc1cc(Nc2cc(=O)n(CCCCN3CCN(c4c(F)cc5c(=O)c(C(=O)O)cn(C6CC6)c5c4F)C[C@@H]3C)c(=O)[nH]2)ccc1C,0.625 µg/mL,–,1.25 µg/mL,15 mg/kg,20 µg/mL,–,1.25 µg/mL,–,0.625 µg/mL,0.004 µM,9.2 µg/mL,–,–,–,–,–,–
CCc1cc(Nc2cc(=O)n(CCCCN3CCN(c4c(F)cc5c(=O)c(C(=O)O)cn(C6CC6)c5c4OC)CC3)c(=O)[nH]2)ccc1C,0.625 µg/mL,0.156 µg/mL,1.25 µg/mL,25 mg/kg,> 40 µg/mL,1.25 µg/mL,1.25 µg/mL,0.313 µg/mL,0.625 µg/mL,0.014 µM,–,–,–,–,–,–,–
CCc1cc(Nc2cc(=O)n(CCCCN3CCN(c4cc5c(cc4F)c(=O)c(C(=O)O)cn5C4CC4)CC3)c(=O)[nH]2)ccc1C,0.625 µg/mL,–,1.25 µg/mL,–,> 40 µg/mL,2.5 µg/mL,0.625 µg/mL,–,–,–,28.4 µg/mL,213 µg/mL,22.9 µg/mL,0.41 µg/mL,0.62 µg/mL,5 min,–
CCc1cc(Nc2cc(=O)n(CCCCN3CCN(c4nc5c(cc4F)c(=O)c(C(=O)O)cn5CC)CC3)c(=O)[nH]2)ccc1C,0.625 µg/mL,0.313 µg/mL,1.25 µg/mL,–,> 40 µg/mL,2.5 µg/mL,1.25 µg/mL,–,–,–,–,–,–,–,–,–,–
CCc1cc(Nc2cc(=O)n(CCCCN3CCN(c4cc5c(cc4F)c(=O)c(C(=O)O)cn5C(C)(C)C)CC3)c(=O)[nH]2)ccc1C.Cl,1.25 µg/mL,0.313 µg/mL,1.25 µg/mL,–,> 40 µg/mL,1.25 µg/mL,0.625 µg/mL,0.625 µg/mL,0.625 µg/mL,0.013 µM,–,–,–,–,–,–,–
O=C(O)c1cn(C2CC2)c2cc(N3CCNCC3)c(F)cc2c1=O [CIPROFLOXACIN],80 µg/mL,–,–,–,0.313 µg/mL,20 µg/mL,–,–,0.313 µg/mL,–,1.9 µg/mL,–,–,–,–,–,Not Active
CC(=O)NC[C@H]1CN(c2ccc(N3CCOCC3)c(F)c2)C(=O)O1 [LINEZOLID],1.25 µg/mL,0.625 µg/mL,2.5 µg/mL,–,> 80 µg/mL,1.25 µg/mL,1.25 µg/mL,2.5 µg/mL,1.25 µg/mL,–,–,–,–,–,–,–,Not Active
CCn1cc(C(=O)O)c(=O)c2ccc(C)nc21 [NALIDIXIC ACID],–,–,–,–,–,–,–,–,–,–,34.6 µg/mL,–,–,–,–,–,–
CCn1cc(C(=O)O)c(=O)c2cc(F)c(N3CCNCC3)cc21 [NORFLOXACIN],80 µg/mL,0.313 µg/mL,10 µg/mL,–,1.25 µg/mL,40 µg/mL,2.5 µg/mL,–,–,–,–,–,–,–,–,–,Not Active
C[C@@H]1CN(c2c(F)c(N)c3c(=O)c(C(=O)O)cn(C4CC4)c3c2F)C[C@H](C)N1 [SPARFLOXACIN],80 µg/mL,< 0.078 µg/mL,1.25 µg/mL,–,< 0.078 µg/mL,10 µg/mL,5 µg/mL,< 0.078 µg/mL,< 0.078 µg/mL,–,0.4 µg/mL,–,–,–,–,–,Not Active
